The record followed here is ChEMBL document CHEMBL1155366, “Synthesis of novel ageladine A analogs showing more potent matrix metalloproteinase (MMP)-12 inhibitory activity than the natural product” (Bioorg Med Chem Lett, 2009).

The target of this assay is Macrophage metalloelastase (Homo sapiens, UniProt P39900). In words: Inhibition of human MMP12 catalytic domain. The procedure, abridged: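 Human MMP-12 catalytic domain (residues 84-255) in 50 mM Tris pH 7.5, 0.05% Brij-35, 10 mM CaCl₂, 1 mM DTNB. Preincubated with inhibitor in DMSO for 20 min at RT. The chromogenic thiopeptolide substrate (1 mM stock) was then added and the mix incubated 30–80 min at 37 °C. Reaction stopped with 0.2 M EDTA (pH 8.0); color read at 405 nm.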
Sequence of Macrophage metalloelastase (P39900 whole entry, the tested form may be a part): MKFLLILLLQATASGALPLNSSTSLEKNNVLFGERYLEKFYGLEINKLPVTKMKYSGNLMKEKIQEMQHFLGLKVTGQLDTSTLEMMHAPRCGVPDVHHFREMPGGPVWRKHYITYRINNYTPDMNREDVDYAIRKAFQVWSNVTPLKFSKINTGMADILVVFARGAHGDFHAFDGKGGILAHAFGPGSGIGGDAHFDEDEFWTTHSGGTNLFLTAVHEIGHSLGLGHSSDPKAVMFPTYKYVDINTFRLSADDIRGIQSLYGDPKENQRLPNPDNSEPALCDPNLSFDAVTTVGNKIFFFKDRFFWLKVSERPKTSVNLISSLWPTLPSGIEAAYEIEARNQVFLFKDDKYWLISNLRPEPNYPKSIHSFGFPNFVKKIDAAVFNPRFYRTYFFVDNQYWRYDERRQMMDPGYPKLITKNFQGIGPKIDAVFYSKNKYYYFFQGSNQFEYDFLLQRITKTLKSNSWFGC

Where only a bound is given, the exact number is not on record here.

In turn, `Nc1nc2c(-c3[nH]c(Br)c(CCCc4ccccc4)c3Br)nccc2[nH]1` returned an IC50 greater than 100 µM.

For `Nc1nc2c(-c3cc(Br)c[nH]3)nccc2[nH]1`, the IC50 is greater than 100 µM.

`Nc1nc2c(-c3cc(Br)c(-c4ccc(-c5ccccc5)cc4)[nH]3)nccc2[nH]1` came in with an IC50 greater than 100 µM.

Compound `Nc1nc2c(-c3[nH]c(Br)c(CCc4ccc(C(F)(F)F)cc4)c3Br)nccc2[nH]1` yielded an IC50 greater than 100 µM.

Regarding `Nc1nc2c(-c3cc(Br)c(-c4ccccc4)[nH]3)nccc2[nH]1`, the IC50 is greater than 100 µM.

`Nc1nc2c(-c3cc(CCCc4ccccc4)c(Br)[nH]3)nccc2[nH]1` returned an IC50 greater than 100 µM.

For the compound `Cc1[nH]c(-c2nccc3[nH]c(N)nc23)c(Br)c1Br`, the IC50 is greater than 100 µM.

On to `Nc1nc2c(-c3[nH]c(Br)c(Cc4ccccc4)c3Br)nccc2[nH]1`, for which the IC50 is greater than 100 µM.

Turning to `Cc1c(Br)[nH]c(-c2nccc3[nH]c(N)nc23)c1Br`, the IC50 stood at 5.02 µM.

Turning to `Nc1nc2c(-c3cc(Cc4ccccc4)c(Br)[nH]3)nccc2[nH]1`, the IC50 was greater than 100 µM.

Regarding `Nc1nc2c(-c3[nH]c(Br)c(CCc4ccccc4C(F)(F)F)c3Br)nccc2[nH]1`, the IC50 was greater than 100 µM.

With `Nc1nc2c(-c3cc(Br)c(-c4cccc(-c5ccccc5)c4)[nH]3)nccc2[nH]1`, the 50% inhibitory concentration (IC50) is greater than 100 µM.

On to `Nc1nc2c(-c3cc(CCc4ccccc4)c(Br)[nH]3)nccc2[nH]1`, for which the IC50 came out at 10.2 µM.

Consider `Nc1nc2c(-c3[nH]c(Br)c(CCc4ccccc4)c3Br)nccc2[nH]1`, for which the IC50 was 2.99 µM.

The compound `Cc1cc(-c2nccc3[nH]c(N)nc23)[nH]c1Br` displayed an IC50 greater than 100 µM.

On to `Nc1nc2c(-c3[nH]c(Br)c(Br)c3Br)nccc2[nH]1`, for which half-maximal inhibition (IC50) required 1.24 µM.

For the compound `Nc1nc2c(-c3ccc(Br)[nH]3)nccc2[nH]1`, the IC50 is greater than 100 µM.

In turn, `Nc1nc2c(-c3cc(Cl)c(Cl)[nH]3)nccc2[nH]1` gave an IC50 of 5.02 µM.

`Nc1nc2c(-c3cc(Br)c(Cl)[nH]3)nccc2[nH]1` had an IC50 of 2.02 µM.

Turning to `Nc1nc2c(-c3[nH]c(Br)c(CCc4cccc(C(F)(F)F)c4)c3Br)nccc2[nH]1`, the IC50 is greater than 100 µM.

`Cc1[nH]c(-c2nccc3[nH]c(N)nc23)cc1Br` had an IC50 greater than 100 µM.

Turning to `Nc1nc2c(-c3[nH]c(Br)c(Br)c3CCc3ccccc3)nccc2[nH]1`, the IC50 was greater than 100 µM.

As for `Nc1nc2c(-c3cc(-c4ccccc4)c(Br)[nH]3)nccc2[nH]1`, inhibition was half-maximal at 18.7 µM (IC50).

As usually defined, the IC50 is the concentration that gives 50% inhibition. High values mean weaker potency in that assay, low ones greater potency in that assay.
